Results as given in ChEMBL document CHEMBL1155380, “Synthesis and characterization of a novel iNOS/Akt inhibitor Se,Se'-1,4-phenylenebis(1,2-ethanediyl)bisisoselenourea (PBISe)--against colon cancer” (Bioorg Med Chem Lett, 2010).
Calls of active or inactive are those of the source. The rule behind the calls is not given here.

Assays:
SW480 [1] = assay: Ratio of IC50 for human SW480 cells to IC50 for human FF2441 cells
Method in brief: (§1)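 Colon adenocarcinoma lines (Caco-2, HT-29, HCT-116, SW-480) were grown in Advanced DMEM with 10% heat-treated FBS and L-glutamine, or in RPMI-1640 with 10% FBS. They were exposed to PBS vehicle or graded compound (10–100 μM, or 1.6–50 μM) for 72 h, and viability was read by MTS. FF2441 normal fibroblasts were tested by a similar MTS procedure. IC50 was fitted from dose-response curves.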

Caco-2 [2] = assay: Selectivity ratio of IC50 for human Caco-2 cells to IC50 for human FF2441 cells; method in brief: as §1
HCT-116 = assay: Antitumor activity against human HCT116 cells after 72 hrs by MTS assay; assay type: functional, cell-based; conditions: HCT-116, 72 h
Method in brief: (§2)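 Colon adenocarcinoma cells (Advanced DMEM with 2 mM L-glutamine and 10% heat-treated FBS, or RPMI-1640 with 10% FBS) exposed to increasing concentrations (10–100 μM, or 1.6–50 μM) for 72 h. Viable cells quantified by MTS. IC50 from dose-response curves, at least three independent experiments.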

[3] = Selectivity ratio of IC50 for human HCT116 cells to IC50 for human FF2441 cells; assay type: ADME, cell-based, HCT-116; conditions: HCT116 cells and FF2441 cells; method in brief: as §1
SW480 [4] = assay: Antitumor activity against human SW480 cells after 72 hrs by MTS assay; assay type: functional, cell-based; conditions: SW480, 72 h; method in brief: as §2
HT-29 [5] = assay: Selectivity ratio of IC50 for human HT-29 cells to IC50 for human FF2441 cells; method in brief: as §1
Caco-2 [6] = assay: Antitumor activity against human Caco-2 cells after 72 hrs by MTS assay; assay type: functional, cell-based; conditions: Caco-2, 72 h
Method in brief: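 Cells plated at 5×10^3 per well for 24 h, then exposed to PBS vehicle or increasing compound concentrations for 72 h. Viable cells were quantified by MTS and expressed as a percentage of the PBS-treated control. IC50 was fitted from dose-response curves, from at least three independent experiments, and reported with standard error.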

Cancer cell lines [7] = assay: Inhibition of MAPK in human colon cancer cells assessed as increase in cleaved PARP level at 2 to 6 uM by Western blot analysis; assay type: cell-based
Method in brief: (§3)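 They were cleared at ≥10,000×g for 10 min at 4°C and assayed by BCA; 30 μg per lane went on NuPAGE gels, then PVDF. Probes: phospho-Akt (Ser473), phospho-PRAS40, cleaved PARP and p27, with HRP secondaries and ECL detection.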

WM-115 = assay: Antitumor activity against human WM115 cells after 24 hrs by MTS assay; assay type: functional, cell-based; conditions: WM-115, 24 h
Method in brief: (§4)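 Cells plated at 5×10^3 per well for 24 h, then treated with PBS vehicle or increasing concentrations (10–100 μM or 1–40 μM). Viable cells measured by MTS as percent of PBS control. IC50 from dose-response curves. Normal FF2441 fibroblasts run alongside. Lines grown in DMEM/10% FBS, except WM115 in Tu2% medium without calcium chloride, with 2% heat-treated FBS.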

Cancer cell lines [8] = assay: Inhibition of MAPK in human colon cancer cells assessed as decrease in AKT2 level at 2 to 6 uM by Western blot analysis; assay type: cell-based
Cancer cell lines [9] = assay: Inhibition of MAPK in human colon cancer cells assessed as increase in p27 level at 2 to 6 uM by Western blot analysis; assay type: cell-based; method in brief: as §3
Cancer cell lines [10] = assay: Inhibition of MAPK in human colon cancer cells assessed as decrease in pAKT level at 2 to 6 uM by Western blot analysis; assay type: cell-based; method in brief: as §3
Cancer cell lines [11] = assay: Inhibition of MAPK in human colon cancer cells assessed as decrease in pPRAS40 level at 2 to 6 uM by Western blot analysis; assay type: cell-based; method in brief: as §3
PC-3 = assay: Antitumor activity against human PC3 cells after 24 hrs by MTS assay; assay type: functional, cell-based; conditions: PC-3, 24 h; method in brief: as §4
HT-1080 = assay: Antitumor activity against human HT1080 cells after 24 hrs by MTS assay; assay type: functional, cell-based; conditions: HT-1080, 24 h; method in brief: as §4
A549 = assay: Antitumor activity against human A549 cells after 24 hrs by MTS assay; assay type: functional, cell-based; conditions: A549, 24 h; method in brief: as §4
MDA-MB-231 = assay: Antitumor activity against human MDA-MB-231 cells after 24 hrs by MTS assay; assay type: functional, cell-based; conditions: MDA-MB-231, 24 h; method in brief: as §4
OVCAR-3 = assay: Antitumor activity against human OVCAR-3 cells after 24 hrs by MTS assay; assay type: functional, cell-based; conditions: OVCAR-3, 24 h; method in brief: as §4
[12] = molecular target: Nitric oxide synthase, inducible (Homo sapiens) (UniProt P35228); assay: Inhibition of iNOS in human Caco-2 cells assessed as reduction of total nitrite production at 2 uM after 72 hrs by colorimetric assay relative to control; assay type: cell-based
Chain of Nitric oxide synthase, inducible (Homo sapiens) (P35228 whole entry): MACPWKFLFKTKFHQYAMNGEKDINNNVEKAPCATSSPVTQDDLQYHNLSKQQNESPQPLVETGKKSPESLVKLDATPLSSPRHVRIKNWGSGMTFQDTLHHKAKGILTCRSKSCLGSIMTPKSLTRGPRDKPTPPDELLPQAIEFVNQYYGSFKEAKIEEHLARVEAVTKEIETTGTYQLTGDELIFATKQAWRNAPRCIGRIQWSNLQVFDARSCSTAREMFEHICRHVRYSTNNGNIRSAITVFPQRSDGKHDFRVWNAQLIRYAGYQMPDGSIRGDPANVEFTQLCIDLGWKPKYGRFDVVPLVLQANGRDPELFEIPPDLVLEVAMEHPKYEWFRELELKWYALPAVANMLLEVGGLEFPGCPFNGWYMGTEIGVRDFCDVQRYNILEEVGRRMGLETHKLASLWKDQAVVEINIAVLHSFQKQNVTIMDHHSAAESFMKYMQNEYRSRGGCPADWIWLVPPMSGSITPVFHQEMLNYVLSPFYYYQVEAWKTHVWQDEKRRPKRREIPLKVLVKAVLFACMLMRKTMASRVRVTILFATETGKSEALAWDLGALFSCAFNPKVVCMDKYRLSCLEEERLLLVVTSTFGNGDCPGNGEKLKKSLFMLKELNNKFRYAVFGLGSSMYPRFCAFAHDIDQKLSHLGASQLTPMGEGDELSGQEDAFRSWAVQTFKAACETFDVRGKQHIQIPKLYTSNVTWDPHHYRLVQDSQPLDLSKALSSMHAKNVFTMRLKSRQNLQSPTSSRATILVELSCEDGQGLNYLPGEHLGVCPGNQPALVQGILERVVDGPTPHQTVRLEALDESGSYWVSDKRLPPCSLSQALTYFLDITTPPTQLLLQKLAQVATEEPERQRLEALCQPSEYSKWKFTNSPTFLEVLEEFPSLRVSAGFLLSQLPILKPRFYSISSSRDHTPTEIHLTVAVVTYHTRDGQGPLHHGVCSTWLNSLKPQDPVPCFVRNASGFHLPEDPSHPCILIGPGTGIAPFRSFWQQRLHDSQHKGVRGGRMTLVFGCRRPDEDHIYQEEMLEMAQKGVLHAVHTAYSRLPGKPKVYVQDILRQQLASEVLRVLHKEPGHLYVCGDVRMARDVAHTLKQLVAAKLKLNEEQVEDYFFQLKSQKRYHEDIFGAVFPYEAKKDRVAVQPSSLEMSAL
Method in brief: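 Caco-2 cells (1×10^6) in Advanced DMEM/10% heat-treated FBS for 12 h, then conditioned in phenol-red-free DMEM/0.5% FBS. Treated 72 h in the same medium, PBS control. Supernatant cleared at 500×g, incubated 2 h with nitrate reductase and cofactors, then Griess reagents I and II. A540 read against a nitrate standard curve (5–35 μM). One-way ANOVA.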

Cancer cell lines [13] = assay: Inhibition of PI3K in human colon cancer cells assessed as increase in cleaved PARP level at 2 to 6 uM by Western blot analysis; assay type: cell-based
Method in brief: (§5)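 Lysates in HEPES pH 7.5/NaCl/EDTA/Triton X-100 buffer with phosphatase and protease inhibitors, cleared at ≥10,000×g for 10 min at 4°C. BCA-quantified, 30 μg per lane. SDS gel, PVDF transfer, probed for PRAS40, phospho-PRAS40, Akt3, phospho-Akt Ser473, p27, cleaved PARP, cyclin D1 and Erk. HRP secondaries, ECL detection.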

Cancer cell lines [14] = assay: Inhibition of PI3K in human colon cancer cells assessed as decrease in pAKT level at 2 to 6 uM by Western blot analysis; assay type: cell-based; method in brief: as §5
HT-29 [15] = assay: Antitumor activity against human HT-29 cells after 72 hrs by MTS assay; assay type: functional, cell-based; conditions: HT-29, 72 h; method in brief: as §2
Cancer cell lines [16] = assay: Inhibition of PI3K in human colon cancer cells assessed as increase in p27 level at 2 to 6 uM by Western blot analysis; assay type: cell-based; method in brief: as §5
Cancer cell lines [17] = assay: Inhibition of PI3K in human colon cancer cells assessed as decrease in AKT2 level at 2 to 6 uM by Western blot analysis; assay type: cell-based
Cancer cell lines [18] = assay: Inhibition of PI3K in human colon cancer cells assessed as decrease in pPRAS40 level at 2 to 6 uM by Western blot analysis; assay type: cell-based; method in brief: as §5

| IC50 (HCT-116) [µM] | IC50 (Caco-2 [6]) [µM] | Compound | Ratio (SW480 [1]) | Ratio (Caco-2 [2]) | selectivity ratio [3] | IC50 (SW480 [4]) [µM] | Ratio (HT-29 [5]) | IC50 (WM-115) [µM] | IC50 (PC-3) [µM] | IC50 (HT-1080) [µM] | IC50 (A549) [µM] | IC50 (MDA-MB-231) [µM] | IC50 (OVCAR-3) [µM] | other results |
| --- | --- | --- | --- | --- | --- | --- | --- | --- | --- | --- | --- | --- | --- | --- |
| > 100 | > 100 | Br.N=C(N)SCCc1ccccc1 [PHENYLETHYLISOTHIOUREAHYDROBROMIDE] | 2 | 2 | 2 | > 100 | 2 |  |  |  |  |  |  |  |
| > 100 | 59.4 | Br.Br.N=C(N)SCCc1ccc(CCSC(=N)N)cc1 | 2 | 2 | 2 |  |  | > 100 | > 100 | > 100 | > 100 | > 100 | > 100 | inhibition (Cancer cell lines [7]): inactive; inhibition (Cancer cell lines [8]): inactive; inhibition (Cancer cell lines [9]): inactive; inhibition (Cancer cell lines [10]): inactive; inhibition (Cancer cell lines [11]): inactive |
|  |  | Br.N=C(N)[Se]CCc1ccc(CC[Se]C(=N)N)cc1 | 2 | 2 | 2 |  | 2 | 9.7 | 6.64 | 3.22 | 4.17 | 6.03 | 5.33 | inhibition [12]: 25%; inhibition (Cancer cell lines [13]): Active; inhibition (Cancer cell lines [14]): Active; IC50 (HT-29 [15]): 3.84 µM; inhibition (Cancer cell lines [16]): Active; inhibition (Cancer cell lines [17]): Active; inhibition (Cancer cell lines [18]): Active |

| Compound | IC50 (HCT-116) [µM] | IC50 (Caco-2 [6]) [µM] | Ratio (SW480 [1]) | Ratio (Caco-2 [2]) | selectivity ratio [3] | IC50 (SW480 [4]) [µM] | Ratio (HT-29 [5]) | IC50 (WM-115) [µM] | IC50 (PC-3) [µM] | IC50 (HT-1080) [µM] | IC50 (A549) [µM] | IC50 (MDA-MB-231) [µM] | IC50 (OVCAR-3) [µM] | other results |
| --- | --- | --- | --- | --- | --- | --- | --- | --- | --- | --- | --- | --- | --- | --- |
| Br.N=C(N)[Se]CCc1ccccc1 | > 100 |  | 2 | 2 | 2 | > 100 | 2 |  |  |  |  |  |  |  |
